Source: ChEMBL document CHEMBL1123033, “Synthesis and antiherpes simplex virus activity of 9-[(1,3-dihydroxy-2-propylthio)methyl]guanine” (1985)
Active and inactive are the calls of the source. The rule behind the calls is not given here.

Key:
Human alphaherpesvirus 1 = test: In vitro antiviral and anticellular activity was evaluated against herpes simplex virus HSV-1 (F strain) in vero cells tissue culture; assay type: functional; settings: Human alphaherpesvirus 1, Vero; read-out: ID50 (the source's name)
Method in brief: (§1)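 Plaque reduction assay in Vero cells infected with HSV; cells exposed to the nucleoside analogue. ID50 is the dose giving a 50% drop in plaque count relative to untreated controls.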

Mus musculus [1] = test: (§2) Mean survival time of HSV-2 induced mortality in mice was determined when the 10 mg/Kg of compound was administered subcutaneously; assay type: functional, organism-based
Method in brief: (§3)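 Mice (female Swiss-Webster, ~20 g) challenged intraperitoneally with 5 × 10^4 PFU HSV-2 strain G (~10 LD50); subcutaneous dosing once daily for 4 days, first dose 24 h after infection, with a saline group run alongside. Mean survival time in days ± standard deviation; probability by Mann-Whitney u-test.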

Mus musculus [2] = test: Effect of subcutaneous dose at 10 mg/kg on HSV-2 induced mortality in mice; 1/16; assay type: functional
Method in brief: (§4)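 Female Swiss-Webster mice (~20 g) infected intraperitoneally with 5 × 10^4 PFU HSV-2 strain G (~10 LD50), then dosed subcutaneously once daily (24-h intervals) for 4 days starting 24 h post-infection, with a saline group run alongside. Read-out is survivors/total (15–16 mice per group) with percent survivors; probability by Fisher exact test.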

Mus musculus [3] = test: Effect of subcutaneous dose at 30 mg/kg on HSV-2 induced mortality in mice; assay type: functional; method in brief: as §4
Vero = test: In vitro antiviral and anticellular activity was evaluated against vero cells in tissue culture; assay type: functional; settings: Chlorocebus sabaeus, read-out: ID50 (the source's name)
Method in brief: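 Anticellular activity measured by cell proliferation assay in uninfected Vero cells.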

Human betaherpesvirus 5 = test: In vitro antiviral and anticellular activity was evaluated against human cytomegalovirus (HCMV AD 169) in […].; assay type: functional; settings: read-out: ID50 (the source's name)
Method in brief: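 Plaque reduction assay in MRC-5 cells infected with HCMV and treated with the nucleoside analogue. ID50 is the dose cutting plaque numbers by 50% versus untreated controls.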

Human alphaherpesvirus 2 [4] = test: In vitro antiviral and anticellular activity was evaluated against herpes simplex virus HSV-2 (G strain) in vero (HSV-2 G ) cells.; assay type: functional; settings: Human alphaherpesvirus 2, Vero; read-out: ID50 (the source's name); method in brief: as §1
Mus musculus [5] = test: Effect of subcutaneous dose at 100 mg/kg on HSV-2 induced mortality in mice; 8/15; assay type: functional; method in brief: as §4
Mus musculus [6] = test: Effect of subcutaneous dose at 30 mg/kg on HSV-2 induced mortality in mice; 2/16; assay type: functional; method in brief: as §4
Mus musculus [7] = test: Effect of subcutaneous dose at 10 mg/kg on HSV-2 induced mortality in mice; assay type: functional; method in brief: as §4
Mus musculus [8] = test: Mean survival time of HSV-2 induced mortality in mice was determined when the 30 mg/Kg of compound was administered subcutaneously; NS means not significant; assay type: functional, organism-based; method in brief: as §3
Human alphaherpesvirus 2 [9] = test: In vitro antiviral and anticellular activity was evaluated against herpes simplex virus HSV-2 (G strain) in vero cells.; assay type: functional; settings: Human alphaherpesvirus 2, Vero; read-out: ID50 (the source's name); method in brief: as §1
Mus musculus [10] = test: Effect of subcutaneous dose at 30 mg/kg on HSV-2 induced mortality in mice; 12/16; assay type: functional; method in brief: as §4
Mus musculus [11] = test: Effect of subcutaneous dose at 10 mg/kg on HSV-2 induced mortality in mice; 7/16; assay type: functional; method in brief: as §4
Mus musculus [12] = test: Effect of subcutaneous dose at 3 mg/kg on HSV-2 induced mortality in mice; assay type: functional; method in brief: as §4
Mus musculus [13] = test: Effect of subcutaneous dose at 30 mg/kg on HSV-2 induced mortality in mice(value in parentheses denotes probability; assay type: functional; method in brief: as §4
Mus musculus [14] = test: as §2; assay type: functional; method in brief: as §3
Mus musculus [15] = test: Mean survival time of HSV-2 induced mortality in mice was determined when the 3 mg/Kg of compound was administered subcutaneously; NS means not significant; assay type: functional, organism-based; method in brief: as §3
Mus musculus [16] = test: Effect of subcutaneous dose at 3 mg/kg on HSV-2 induced mortality in mice; 4/16; assay type: functional; method in brief: as §4

SMILES | IC50 (Human alphaherpesvirus 1) [µM] | IC50 (Vero) [µM] | IC50 (Human betaherpesvirus 5) [µM] | Mean survival time (Mus musculus [7]) [days] | IC50 (Human alphaherpesvirus 2 [9]) [µM] | other results
Nc1nc(O)c2ncn(CSC(CO)CO)c2n1 | 0.9 | 900 | 80 | 9.7 | – | Mean survival time (Mus musculus [1]): inactive; Survivors (Mus musculus [2]): 1; Mean survival time (Mus musculus [3]): 9.4 days; IC50 (Human alphaherpesvirus 2 [4]): 8 µM; Survivors (Mus musculus [5]): 8; Survivors (Mus musculus [6]): 2; Mean survival time (Mus musculus [8]): inactive
Nc1nc2c(ncn2COCCO)c(=O)[nH]1 [ACYCLOVIR] | 0.4 | 1100 | 100 | – | 1.5 | –
Nc1nc2c(ncn2COC(CO)CO)c(=O)[nH]1 [GANCICLOVIR] | 0.3 | 500 | 6 | 12.4 | 1.3 | Survivors (Mus musculus [10]): 12; Survivors (Mus musculus [11]): 7; Mean survival time (Mus musculus [12]): 11.2 days; Mean survival time (Mus musculus [13]): 13.8 days; Mean survival time (Mus musculus [14]): <0.001; Mean survival time (Mus musculus [15]): inactive; Survivors (Mus musculus [16]): 4

Second part, led by results:

IC50 (Human alphaherpesvirus 1) [µM] | SMILES | IC50 (Vero) [µM] | IC50 (Human betaherpesvirus 5) [µM] | Mean survival time (Mus musculus [7]) [days] | IC50 (Human alphaherpesvirus 2 [9]) [µM] | other results
25 | Nc1nc(O)c2ncn(C[S+]([O-])C(CO)CO)c2n1 (centres undefined) | – | – | – | – | –
40 | Nc1nc(O)c2ncn(CS(=O)(=O)C(CO)CO)c2n1 | – | – | – | – | –
